Test results published in ChEMBL document CHEMBL1125822, “Quantitative structure-activity relationships of antitumor guanidinothiazolecarboxamides with survival enhancement for therapy in the 3LL Lewis lung carcinoma model” (1991).

Tested on: Lewis lung carcinoma cell line
Assay: Compound injected intraperitoneally for 8 days and was tested for mean of increased life span in female BDF mice injected intravenously with 3LL Lewis Lung adenocarcinoma into lateral tail vein before 2 days
Format: functional, Mus musculus
Outline: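 Female BDF1 mice (18–20 g) given 6×10^5 log-phase 3LL cells in 0.2 mL RPMI 1640 by lateral tail vein. Drug suspended in DMSO/saline buffered to pH 7.4, dosed ip once daily on days 2–9 (8 treatments); screening dose 50 mg/kg. Mice monitored daily for survival; ILS (%) = (MST treated/MST vehicle control ×100) − 100; significance by Armitage trend test.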

Row | Compound | ILS
1 | COc1ccc(Cl)c2sc(NC(=O)c3csc(N=C(N)N)n3)nc12 | 69
2 | CSc1ccc2sc(NC(=O)c3csc(N=C(N)N)n3)nc2c1.Cl | 1
3 | CCCCOc1ccc2sc(NC(=O)c3csc(N=C(N)N)n3)nc2c1.Cl | 34.5
4 | N=C(N)Nc1nc(C(=O)Nc2nc3c([N+](=O)[O-])cccc3s2)cs1 | 30
5 | Cl.N=C(N)Nc1nc(C(=O)Nc2nc3c(O)cccc3s2)cs1 | 14
6 | Cc1cc2nc(NC(=O)c3csc(N=C(N)N)n3)sc2cc1C.Cl | 18
7 | Cl.N=C(N)Nc1nc(C(=O)Nc2nc3cc([N+](=O)[O-])ccc3s2)cs1 | 57
8 | Cl.N=C(N)Nc1nc(C(=O)Nc2nc3ccc(Cl)cc3s2)cs1 | 58
9 | Cl.N=C(N)Nc1nc(C(=O)Nc2nc3ccccc3s2)cs1 | 15
10 | CCCCCS(=O)(=O)c1ccc2nc(NC(=O)c3csc(N=C(N)N)n3)sc2c1 | 30
11 | COc1cc([N+](=O)[O-])cc2sc(NC(=O)c3csc(N=C(N)N)n3)nc12 | 20
12 | CCOc1ccc2sc(NC(=O)c3csc(N=C(N)N)n3)nc2c1.Cl | 44
13 | N=C(N)Nc1nc(C(=O)Nc2nc3cc(Cl)c(F)cc3s2)cs1 | 41
14 | N=C(N)Nc1nc(C(=O)Nc2nc3c(F)ccc(F)c3s2)cs1 | 26
15 | Cl.N=C(N)Nc1nc(C(=O)Nc2nc3ccc([N+](=O)[O-])cc3s2)cs1 | 51.7
16 | N=C(N)Nc1nc(C(=O)Nc2nc3cc(F)c(Cl)cc3s2)cs1 | 75
17 | N=C(N)Nc1nc(C(=O)Nc2nc3ccc(F)cc3s2)cs1 | 38.8
18 | Cl.N=C(N)Nc1nc(C(=O)Nc2nc3cc(F)cc(F)c3s2)cs1 | 22
19 | COc1ccc(C(F)(F)F)c2sc(NC(=O)c3csc(N=C(N)N)n3)nc12 | 17
20 | Cl.N=C(N)Nc1nc(C(=O)Nc2nc3cccc(-c4ccccc4)c3s2)cs1 | 49
21 | Cc1cc(C)c2nc(NC(=O)c3csc(N=C(N)N)n3)sc2c1 | 64

Row | Compound | ILS
22 | Cc1cccc2sc(NC(=O)c3csc(N=C(N)N)n3)nc12.Cl | 44
23 | N=C(N)Nc1nc(C(=O)Nc2nc3cc(Cl)c(C(N)=O)cc3s2)cs1 | 42
24 | CCCCOc1ccc2nc(NC(=O)c3csc(N=C(N)N)n3)sc2c1.Cl | 59
25 | CC(C)c1cccc2sc(NC(=O)c3csc(N=C(N)N)n3)nc12.Cl | 24
26 | Cc1c(Cl)ccc2sc(NC(=O)c3csc(N=C(N)N)n3)nc12.Cl | 73
27 | CSc1ccc2nc(NC(=O)c3csc(N=C(N)N)n3)sc2c1 | 25.5
28 | CS(=O)(=O)c1ccc2sc(NC(=O)c3csc(N=C(N)N)n3)nc2c1 | 1
29 | N=C(N)Nc1nc(C(=O)Nc2nc3cc(F)c(F)cc3s2)cs1 | 62
30 | N=C(N)Nc1nc(C(=O)Nc2nc3cc(F)c(O)cc3s2)cs1 | 23
31 | COc1ccc2nc(NC(=O)c3csc(N=C(N)N)n3)sc2c1 | 7.5
32 | COc1ccc2sc(NC(=O)c3csc(N=C(N)N)n3)nc2c1C | 57
33 | CC(C)c1ccc2nc(NC(=O)c3csc(N=C(N)N)n3)sc2c1 | 38
34 | N=C(N)Nc1nc(C(=O)Nc2nc3ccc(C(N)=O)cc3s2)cs1 | 1
35 | Cc1c(F)ccc2sc(NC(=O)c3csc(N=C(N)N)n3)nc12.Cl | 62
36 | Cc1cc(F)cc2sc(NC(=O)c3csc(N=C(N)N)n3)nc12.Cl | 29
37 | Cc1ccc2nc(NC(=O)c3csc(N=C(N)N)n3)sc2c1 | 37.3
38 | Cl.N#Cc1ccc2nc(NC(=O)c3csc(NC(=N)N)n3)sc2c1 | 53
39 | N=C(N)Nc1nc(C(=O)Nc2nc3cc(F)ccc3s2)cs1 | 67.6
40 | CC(C)Oc1ccc2sc(NC(=O)c3csc(N=C(N)N)n3)nc2c1.Cl | 23
41 | COc1cc2nc(NC(=O)c3csc(N=C(N)N)n3)sc2cc1Cl | 21
42 | N=C(N)Nc1nc(C(=O)Nc2nc3ccc(-c4ccccc4)cc3s2)cs1 | 67

Row | Compound | ILS
43 | N=C(N)Nc1nc(C(=O)Nc2nc3cc(Cl)c(Cl)cc3s2)cs1 | 71
44 | CCOc1ccc(Cl)c2sc(NC(=O)c3csc(N=C(N)N)n3)nc12 | 75
45 | Cc1cc(Cl)cc2sc(NC(=O)c3csc(N=C(N)N)n3)nc12 | 15
46 | CCc1cc(C#N)cc2sc(NC(=O)c3csc(N=C(N)N)n3)nc12.Cl | 38
47 | N=C(N)Nc1nc(C(=O)Nc2nc3c(Cl)cccc3s2)cs1 | 18
48 | CCc1ccc2nc(NC(=O)c3csc(N=C(N)N)n3)sc2c1.Cl | 33
49 | CCOc1ccc(F)c2sc(NC(=O)c3csc(N=C(N)N)n3)nc12 | 53
50 | Cc1ccc(F)c2sc(NC(=O)c3csc(N=C(N)N)n3)nc12.Cl | 53
51 | N=C(N)Nc1nc(C(=O)Nc2nc3c(F)cccc3s2)cs1 | 38
52 | Cl.N=C(N)Nc1nc(C(=O)Nc2nc3cc(-c4ccccc4)ccc3s2)cs1 | 18
53 | COc1cc2nc(NC(=O)c3csc(N=C(N)N)n3)sc2cc1OC | 5
54 | Cl.N=C(N)Nc1nc(C(=O)Nc2nc3ccc(Cl)c(C(F)(F)F)c3s2)cs1 | 69
55 | Cl.N=C(N)Nc1nc(C(=O)Nc2nc3ccc(S(N)(=O)=O)cc3s2)cs1 | 1
56 | CCOc1ccc2nc(NC(=O)c3csc(N=C(N)N)n3)sc2c1 | 6
57 | CC(C)(C)c1ccc2nc(NC(=O)c3csc(N=C(N)N)n3)sc2c1.Cl | 61
58 | Cl.N=C(N)Nc1nc(C(=O)Nc2nc3cc(O)ccc3s2)cs1 | 10
59 | COc1cccc2sc(NC(=O)c3csc(N=C(N)N)n3)nc12.Cl | 45
60 | CSc1cccc2sc(NC(=O)c3csc(N=C(N)N)n3)nc12.Cl | 9
61 | Cc1cc(C(F)(F)F)cc2sc(NC(=O)c3csc(N=C(N)N)n3)nc12 | 19
62 | N=C(N)Nc1nc(C(=O)Nc2nc3cccc(C(F)(F)F)c3s2)cs1 | 35
63 | CCCc1ccc2nc(NC(=O)c3csc(N=C(N)N)n3)sc2c1.Cl | 21.5
